Measurements: ChEMBL document CHEMBL1914427, “Design, synthesis and biological evaluation of benzo[1.3.2]dithiazolium ylide 1,1-dioxide derivatives as potential dual cyclooxygenase-2/5-lipoxygenase inhibitors” (Bioorg Med Chem, 2011)
Active and inactive are the calls of the source. No cut-off for these calls is given here.

Key:
[1] = biological target: T1, Prostaglandin G/H synthase 2 (Homo sapiens) (UniProt P35354); experiment: Inhibition of human recombinant COX2 expressed in Sf21 cells assessed as conversion of arachidonic acid to PGE2 at 10 uM preincubated for 15 mins measured after 5 mins by enzyme immunoassay
T1 sequence (whole entry): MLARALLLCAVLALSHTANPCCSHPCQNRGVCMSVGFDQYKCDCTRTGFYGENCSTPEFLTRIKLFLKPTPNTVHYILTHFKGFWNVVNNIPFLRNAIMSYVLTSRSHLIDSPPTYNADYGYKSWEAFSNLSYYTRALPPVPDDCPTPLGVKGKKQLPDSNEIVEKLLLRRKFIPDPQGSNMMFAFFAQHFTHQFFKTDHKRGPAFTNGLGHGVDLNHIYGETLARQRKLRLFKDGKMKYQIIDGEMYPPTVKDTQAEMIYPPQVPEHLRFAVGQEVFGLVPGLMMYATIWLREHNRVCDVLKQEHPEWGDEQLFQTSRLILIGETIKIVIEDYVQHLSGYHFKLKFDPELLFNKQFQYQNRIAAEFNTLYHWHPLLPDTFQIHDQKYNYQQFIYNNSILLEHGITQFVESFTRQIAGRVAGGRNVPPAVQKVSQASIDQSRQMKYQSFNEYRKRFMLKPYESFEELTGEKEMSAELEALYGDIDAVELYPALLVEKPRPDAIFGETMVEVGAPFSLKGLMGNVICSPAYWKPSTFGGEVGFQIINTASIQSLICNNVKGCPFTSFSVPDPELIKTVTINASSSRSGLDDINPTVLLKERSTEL
Outline: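 Human recombinant COX-2 (Sf21-expressed, 0.11 U) preincubated with compound 15 min at 37 °C in Tris–HCl pH 7.7 containing 1 mM glutathione, phenol and hematin. Reaction started with 0.3 arachidonic acid. Run by a contract lab.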

[2] = biological target: T2, Polyunsaturated fatty acid 5-lipoxygenase (Homo sapiens) (UniProt P09917); experiment: Inhibition of […] human 5-LOX in human PBML assessed as inhibition of A23187-induced LTB4 production at 10 uM preincubated for 15 mins measured after 15 mins by enzyme immunoassay
T2 sequence (whole entry): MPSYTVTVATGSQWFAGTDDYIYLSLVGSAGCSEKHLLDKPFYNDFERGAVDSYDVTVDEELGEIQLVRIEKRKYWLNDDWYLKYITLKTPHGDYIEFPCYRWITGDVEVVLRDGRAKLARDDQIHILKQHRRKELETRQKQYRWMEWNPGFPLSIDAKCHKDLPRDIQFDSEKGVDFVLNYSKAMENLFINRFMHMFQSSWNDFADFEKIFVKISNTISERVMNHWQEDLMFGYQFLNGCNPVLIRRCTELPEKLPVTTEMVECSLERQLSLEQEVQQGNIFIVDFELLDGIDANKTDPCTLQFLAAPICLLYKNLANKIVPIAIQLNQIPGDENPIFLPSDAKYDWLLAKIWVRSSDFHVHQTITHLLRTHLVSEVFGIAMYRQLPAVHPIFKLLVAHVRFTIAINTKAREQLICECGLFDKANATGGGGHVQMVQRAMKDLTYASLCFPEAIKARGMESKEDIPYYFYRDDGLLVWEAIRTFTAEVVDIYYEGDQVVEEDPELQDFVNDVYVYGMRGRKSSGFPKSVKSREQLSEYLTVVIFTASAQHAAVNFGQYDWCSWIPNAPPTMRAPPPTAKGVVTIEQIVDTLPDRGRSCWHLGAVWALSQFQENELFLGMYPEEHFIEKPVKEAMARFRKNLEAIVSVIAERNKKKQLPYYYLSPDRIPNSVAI
Outline: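 Human PBML (5 × 10⁶ cells/mL) in HBSS pH 7.4 preincubated with compound 15 min at 37 °C. Calcium ionophore A23187 (30) then added, 15 min at 37 °C, and reaction stopped with 1 N HCl.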

[3] = biological target: T3, Prostaglandin G/H synthase 2 (Homo sapiens, UniProt P35354); experiment: Inhibition of human recombinant COX2 expressed in Sf21 cells assessed as conversion of arachidonic acid to PGE2 preincubated for 15 mins measured after 5 mins by enzyme immunoassay
T3 sequence (P35354 whole entry): T1 sequence (whole entry)

[4] = biological target: T4, Polyunsaturated fatty acid 5-lipoxygenase (Homo sapiens, UniProt P09917); experiment: Inhibition of […] human PBML assessed as inhibition of A23187-induced LTB4 production preincubated for 15 mins measured after 15 mins by enzyme immunoassay
T4 sequence (P09917 whole entry): T2 sequence (whole entry)

[5] = tested on: Rattus norvegicus; experiment: Antiinflammatory activity in Wistar rat assessed as inhibition of carrageenan-induced paw edema at 150 mg/kg, po administered 1 hr before carrageenan challenge measured after 3 hrs relative to vehicle treated control; format: functional
Outline: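 Male Wistar rats given aspirin orally at 150 mg/kg, 1 h before intraplantar carrageenan (0.1 mL of 1% suspension) into the right hind paw. Hind paw edema read by plethysmometer 3 h after carrageenan; reduction taken relative to vehicle group.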

[6] = tested on: Rattus norvegicus; experiment: Antiinflammatory activity in Wistar rat assessed as inhibition of carrageenan-induced paw edema at 10 mg/kg, ip administered 30 mins before carrageenan challenge measured after 3 hrs relative to vehicle treated control; format: functional; conditions: route intraperitoneal
Outline: (§1)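 Male Wistar rats, held at 20–24 °C and 50–80% humidity on 12 h light/dark for at least three days, with chow and water unless fasted. Test article given IP at 10, 30 or 100 mg/kg in 1% Tween 80/0.9% NaCl, dosing volume 5 mL/kg, 30 min before intraplantar carrageenan (0.1 mL of 1% suspension) into the right hind paw. Edema read by plethysmometer at 3 h; inhibition taken relative to vehicle group.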

[7] = tested on: Rattus norvegicus; experiment: Antiinflammatory activity in Wistar rat assessed as inhibition of carrageenan-induced paw edema at 30 mg/kg, ip administered 30 mins before carrageenan challenge measured after 3 hrs relative to vehicle treated control; format: functional; conditions: route intraperitoneal; outline: as §1
[8] = tested on: Rattus norvegicus; experiment: Antiinflammatory activity in Wistar rat assessed as inhibition of carrageenan-induced paw edema at 100 mg/kg, ip administered 30 mins before carrageenan challenge measured after 3 hrs relative to vehicle treated control; format: functional; conditions: route intraperitoneal; outline: as §1
[9] = tested on: Rattus norvegicus; experiment: Antiinflammatory activity in ip dosed Wistar rat assessed as inhibition of carrageenan-induced paw edema administered 30 mins before carrageenan challenge measured after 3 hrs; format: functional, organism-based; outline: as §1

NS(=O)(=O)c1ccc2c(c1)S(c1ccc(F)cc1F)=NS2(=O)=O (stereo not drawn)
inhibition [1]: inactive | inhibition [2]: inactive

CC(C)c1ccc(S2=NS(=O)(=O)c3cc([N+](=O)[O-])ccc32)cc1 (stereo not drawn)
IC50 [3]: 730 nM | IC50 [4]: 360 nM

NC(=O)c1ccc2c(c1)S(=O)(=O)N=S2c1ccc(Br)cc1 (stereo not drawn)
inhibition [1]: 0% | inhibition [2]: 15%

CS(=O)(=O)c1ccc2c(c1)S(=O)(=O)N=S2c1ccc(Br)cc1 (stereo not drawn)
IC50 [3]: 1800 nM | IC50 [4]: 13500 nM

CCc1ccc(S2=NS(=O)(=O)c3cc([N+](=O)[O-])ccc32)cc1 (stereo not drawn)
IC50 [3]: 1700 nM | IC50 [4]: 180 nM

NS(=O)(=O)c1cc2c(cc1Cl)S(c1ccc(Br)cc1)=NS2(=O)=O (stereo not drawn)
IC50 [3]: 2300 nM | IC50 [4]: 25800 nM

CC(=O)Oc1ccccc1C(=O)O [ASPIRIN]
inhibition in vivo at 150 mg/kg [5]: 38%

Cc1ccc(S2=NS(=O)(=O)c3ccc(S(N)(=O)=O)cc32)cc1C (stereo not drawn)
inhibition [1]: 15% | inhibition [2]: inactive

NS(=O)(=O)c1ccc2c(c1)S(c1ccc(Cl)cc1Cl)=NS2(=O)=O (stereo not drawn)
inhibition [1]: 9% | inhibition [2]: inactive

COc1ccc(S2=NS(=O)(=O)c3cc([N+](=O)[O-])ccc32)cc1OC (stereo not drawn)
IC50 [4]: 680 nM | inhibition [1]: 15%

NS(=O)(=O)c1ccc2c(c1)S(c1ccc(Br)cc1)=NS2(=O)=O (stereo not drawn)
inhibition [2]: 14%

CC(C)(C)c1ccc(S2=NS(=O)(=O)c3ccc(S(N)(=O)=O)cc32)cc1 (stereo not drawn)
inhibition [1]: inactive | inhibition [2]: 25%

COc1ccc(S2=NS(=O)(=O)c3ccc(S(N)(=O)=O)cc32)cc1OC (stereo not drawn)
inhibition [1]: 6% | inhibition [2]: inactive

O=S1(=O)N=C(c2ccc(Br)cc2)c2ccccc21
inhibition [1]: 0% | inhibition [2]: 11%

NS(=O)(=O)c1ccc2c(c1)S(c1ccc(C(F)(F)F)cc1)=NS2(=O)=O (stereo not drawn)
inhibition [1]: inactive | inhibition [2]: 37%

NS(=O)(=O)c1ccc2c(c1)S(c1ccc(Cl)c(Cl)c1)=NS2(=O)=O (stereo not drawn)
inhibition [1]: 14% | inhibition [2]: inactive

CC(C)(C)c1ccc(S2=NS(=O)(=O)c3cc([N+](=O)[O-])ccc32)cc1 (stereo not drawn)
IC50 [3]: 270 nM | IC50 [4]: 300 nM | inhibition in vivo at 10 mg/kg [6]: 14% | inhibition in vivo at 30 mg/kg [7]: 27% | inhibition in vivo at 100 mg/kg [8]: 65% | inhibition [9]: Dose-dependent effect

NS(=O)(=O)c1ccc2c(c1)S(c1cccc(Br)c1)=NS2(=O)=O (stereo not drawn)
inhibition [1]: 7% | inhibition [2]: 28%

O=C(O)c1ccc2c(c1)S(=O)(=O)N=S2c1ccc(Br)cc1 (stereo not drawn)
inhibition [1]: 7% | inhibition [2]: 2%

NS(=O)(=O)c1ccc2c(c1)S(c1ccc(Cl)cc1)=NS2(=O)=O (stereo not drawn)
inhibition [1]: inactive | inhibition [2]: 19%

Cc1ccc(C2=NS(=O)(=O)c3ccccc32)cc1
inhibition [1]: 16% | inhibition [2]: 9%

O=[N+]([O-])c1ccc2c(c1)S(=O)(=O)N=S2c1ccc(C(F)(F)F)cc1 (stereo not drawn)
IC50 [3]: 2990 nM | IC50 [4]: 3090 nM

COc1cc(OC)cc(OCCS2=NS(=O)(=O)c3cc([N+](=O)[O-])ccc32)c1 (stereo not drawn)
IC50 [4]: 3700 nM | inhibition [1]: 35%

COC(=O)c1ccc2c(c1)S(=O)(=O)N=S2c1ccc(Br)cc1 (stereo not drawn)
IC50 [4]: 4100 nM | inhibition [1]: 33%

CCc1ccc(S2=NS(=O)(=O)c3ccc(S(N)(=O)=O)cc32)cc1 (stereo not drawn)
inhibition [1]: inactive | inhibition [2]: 7%

CC(C)(C)c1ccc(S2=NS(=O)(=O)c3cc(S(N)(=O)=O)ccc32)cc1 (stereo not drawn)
inhibition [1]: 21% | inhibition [2]: 23%

Cc1ccc(S2=NS(=O)(=O)c3ccc(S(N)(=O)=O)cc32)cc1 (stereo not drawn)
inhibition [1]: 2% | inhibition [2]: 9%

NS(=O)(=O)c1ccc2c(c1)S(c1ccc(F)cc1)=NS2(=O)=O (stereo not drawn)
inhibition [1]: 2% | inhibition [2]: 9%

CC(C)c1ccc(S2=NS(=O)(=O)c3cc(S(N)(=O)=O)ccc32)cc1 (stereo not drawn)
inhibition [1]: 44% | inhibition [2]: 42%

CCc1ccc(C2=NS(=O)(=O)c3cc(S(N)(=O)=O)ccc32)cc1
inhibition [1]: 0% | inhibition [2]: 8%

COC1(c2cc(F)cc(OCCS3=NS(=O)(=O)c4cc([N+](=O)[O-])ccc43)c2)CCOCC1 (stereo not drawn)
inhibition [1]: 25% | inhibition [2]: 25%

NS(=O)(=O)c1ccc2c(c1)S(=O)(=O)N=S2c1ccc(Br)cc1 (stereo not drawn)
IC50 [4]: 91100 nM | inhibition [1]: 0%

O=[N+]([O-])c1ccc2c(c1)S(=O)(=O)N=S2c1ccc(-c2ccccc2)cc1 (stereo not drawn)
IC50 [3]: 500 nM | IC50 [4]: 150 nM

CC(C)c1ccc(S2=NS(=O)(=O)c3ccc(S(N)(=O)=O)cc32)cc1 (stereo not drawn)
inhibition [1]: 10% | inhibition [2]: 19%

COc1ccc(S2=NS(=O)(=O)c3cc([N+](=O)[O-])ccc32)cc1 (stereo not drawn)
IC50 [3]: 880 nM | IC50 [4]: 350 nM

NS(=O)(=O)c1ccc2c(c1)S(=O)(=O)N=S2c1ccc(-c2ccccc2)cc1 (stereo not drawn)
IC50 [4]: 3450 nM | inhibition [1]: 31%

CCc1ccc(S2=NS(=O)(=O)c3cc(S(C)(=O)=O)ccc32)cc1 (stereo not drawn)
inhibition [1]: 43% | inhibition [2]: 35%

Cc1ccc(S2=NS(=O)(=O)c3ccc(S(N)(=O)=O)cc32)c(C)c1 (stereo not drawn)
inhibition [1]: inactive | inhibition [2]: inactive

O=S1(=O)N=S(c2ccccc2)c2ccccc21 (stereo not drawn)
inhibition [1]: 0% | inhibition [2]: 14%

Cc1ccc2c(c1)S(=O)(=O)N=S2c1ccc(Br)cc1 (stereo not drawn)
IC50 [4]: 6050 nM | inhibition [1]: 14%

COc1ccc(S2=NS(=O)(=O)c3ccc(S(N)(=O)=O)cc32)cc1 (stereo not drawn)
inhibition [1]: inactive | inhibition [2]: 21%

O=S1(=O)N=S(c2ccc(Br)cc2)c2ccccc21 (stereo not drawn)
inhibition [1]: 2% | inhibition [2]: 33%

O=[N+]([O-])c1ccc2c(c1)S(=O)(=O)N=S2c1ccncc1 (stereo not drawn)
inhibition [1]: 15% | inhibition [2]: 17%
